pIC50: −log10 of the molar value. Calls of active or inactive are those of the source. The rule behind the calls is not given here.
Legend:
[1] = system: A549; assay: Inhibition of microtubule bundle formation in human A549 cells assessed as cell shrinking at 200 ug/mL incubated for 1 hr by alpha-tubulin staining based fluorescence microscopy
Procedure, shortened: (§1)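 A549 cells seeded on glass coverslips at 50000 cells/ml, grown 24 h, then exposed 1 h to 200 µg/ml conjugate or parent drug. Fixed and permeabilized in methanol at -20°C for 6 min, blocked in PBS + 5% BSA, stained with anti-α-tubulin (1:500, 1 h, 37°C), Alexa568 secondary and DAPI nuclei, then imaged by fluorescence microscopy at 63x.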

[2] = system: A549; assay: Induction of microtubule bundling in human A549 cells at 200 ug/mL incubated for 1 hr by alpha-tubulin staining based fluorescence microscopy; assay type: cell-based
Procedure, shortened: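 A549 cells grown in E-MEM with 10% FBS, 2 mM L-glutamine, penicillin and non-essential amino acids at 37°C, 5% CO2. Seeded at 50000 cells/ml on glass coverslips, exposed after 24 h. Then fixed and permeabilized in methanol at -20°C for 6 min and blocked in PBS+5% BSA. Stained with anti-α-tubulin (1:500), Alexa568 secondary and DAPI, and imaged by fluorescence microscopy.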

[3] = system: A549; assay: Inhibition of microtubule bundle formation in human A549 cells assessed as cell detachment at 200 ug/mL incubated for 1 hr by alpha-tubulin staining based fluorescence microscopy; procedure, shortened: as §1
[4] = system: A549; assay: Cytotoxicity against human A549 cells after 48 hrs by SRB assay; assay type: functional, cell-based; conditions: A549, 48 h
[5] = Stability of the compound assessed as compound mean nano particles size diluted with water at 2 mg/ml measured after 3 months at 5 degC by quasi-elastic light scattering method; assay type: physicochemical; conditions: buffer, 2191.5 h
Procedure, shortened: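 Nanoassemblies made by nanoprecipitation in water as 2 mg/mL dispersions, stored at 5°C. Size checked after three months on samples diluted with water, by light scattering.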

[6] = Stability in human serum at 37 degC assessed as ratio of HPLC area of peaks corresponding to intact compound at time zero at 2 mg/ml measured after 48 hrs; assay type: ADME, cell-free; conditions: read-out: Stability
[7] = Stability of the compound in water assessed as compound mean nano particles size at 2 mg/ml by quasi-elastic light scattering method; assay type: physicochemical; conditions: buffer
Procedure, shortened: (§2)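 Nanoassemblies formed by solvent displacement into water, 10 mM buffers (citrate or acetate pH 4.5, phosphate pH 7.5, borate or carbonate pH 10.2) or 100 mM NaCl, final 2 mg/mL. Mean diameter by quasi-elastic light scattering at 90° and 25°C, on samples diluted 1:20 in water; each value the average of five measurements.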

[8] = Stability of the compound in pH 4.5 citrate buffer assessed as compound mean nano particles size at 2 mg/ml by quasi-elastic light scattering method; assay type: physicochemical; procedure, shortened: as §2
[9] = Stability of the compound in pH 4.5 acetate buffer assessed as compound mean nano particles size at 2 mg/ml by quasi-elastic light scattering method; assay type: physicochemical; procedure, shortened: as §2
[10] = Stability of the compound in pH 7.5 phosphate buffer assessed as compound mean nano particles size at 2 mg/ml by quasi-elastic light scattering method; assay type: physicochemical; procedure, shortened: as §2
[11] = Stability of the compound in pH 10.2 borate buffer assessed as compound mean nano particles size at 2 mg/ml by quasi-elastic light scattering method; assay type: physicochemical; procedure, shortened: as §2
[12] = Stability of the compound in pH 10.2 carbonate buffer assessed as compound mean nano particles size at 2 mg/ml by quasi-elastic light scattering method; assay type: physicochemical; procedure, shortened: as §2
[13] = Stability of the compound in presence of 100 mM NaCl assessed as compound mean nano particles size at 2 mg/ml by quasi-elastic light scattering method; assay type: physicochemical; procedure, shortened: as §2
[14] = system: MCF7; assay: Cytotoxicity against human MCF7 cells after 48 hrs by SRB assay; assay type: functional, cell-based; conditions: MCF7, 48 h
Procedure, shortened: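 Nanoassemblies diluted in culture medium and added at various concentrations for 48 h at 37°C/5% CO₂. Survival % vs untreated control; run thrice in triplicate; IC50 from dose–effect curves.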

[15] = system: MCF7; assay: Cytotoxicity against human MCF7 cells in presence of 10 mM DTT after 48 hrs by SRB assay; assay type: functional, cell-based; conditions: MCF7, 48 h
[16] = Stability in pH 9 borate buffer; assay type: physicochemical
[17] = system: A549; assay: Binding affinity to microtubule in human A549 cells at 200 ug/mL incubated for 1 hr by alpha-tubulin staining based fluorescence microscopy; assay type: cell-based; procedure, shortened: as §1

SMILES | inhibition [1] | Activity [2] | inhibition [3] | pIC50 [4] | Stability [5] | remaining at 48 h, 2 mg/ml [6] | Stability [7] | Stability [8] | Stability [9] | Stability [10] | Stability [11] | Stability [12] | Stability [13] | pIC50 [14] | pIC50 [15] | Stability [16] | Activity [17]
CC(=O)O[C@H]1C(=O)[C@@]2(C)[C@H]([C@H](OC(=O)c3ccccc3)[C@]3(O)C[C@H](OC(=O)[C@H](O)[C@@H](NC(=O)c4ccccc4)c4ccccc4)C(C)=C1C3(C)C)[C@]1(OC(C)=O)CO[C@@H]1C[C@@H]2O [PACLITAXEL] | Active | Active | Active | 7.09 | – | – | – | – | – | – | – | – | – | – | – | – | –
CC(C)=CCC/C(C)=C/CC/C(C)=C/CC/C=C(\C)CC/C=C(\C)CCCOC(=O)CCCSSCCCC(=O)O[C@H]1[C@@H](C)CCC[C@H]2O[C@H]2C[C@@H](/C(C)=C/c2csc(C)n2)OC(=O)C[C@H](O)C(C)(C)C(=O)[C@@H]1C | Active | – | Active | < 5.30 | 191.1 nm | 58% | 165.1 nm | 197.8 nm | 201.5 nm | 235.5 nm | 207.7 nm | 212.2 nm | 312.9 nm | 5.89 | 6.30 | – | –
COc1cc([C@@H]2c3cc4c(cc3[C@H](O)[C@H]3COC(=O)[C@H]23)OCO4)cc(OC)c1OC [PODOFILOX] | Active | – | Active | 7.23 | – | – | – | – | – | – | – | – | – | 10.00 | 9.40 | – | –
C/C(=C\c1csc(C)n1)[C@@H]1C[C@@H]2O[C@@H]2CCC[C@H](C)[C@H](O)[C@@H](C)C(=O)C(C)(C)[C@@H](O)CC(=O)O1 [EPOTHILONE A] | Active | Active | Active | < 5.30 | – | – | – | – | – | – | – | – | – | 9.05 | 9.10 | – | –
CC(=O)O[C@H]1C(=O)[C@@]2(C)[C@H]([C@H](OC(=O)c3ccccc3)[C@]3(O)C[C@H](OC(=O)[C@H](OC(=O)OCC/C(C)=C/CC/C(C)=C/CC/C=C(\C)CC/C=C(\C)CCC=C(C)C)[C@@H](NC(=O)c4ccccc4)c4ccccc4)C(C)=C1C3(C)C)[C@]1(OC(C)=O)CO[C@@H]1C[C@@H]2O | – | – | – | – | 181.1 nm | 94% | – | – | – | – | – | – | – | 5.04 | 5.06 | – | –
CC[C@@]1(O)C(=O)OCc2c1cc1n(c2=O)Cc2cc3ccccc3nc2-1 [CAMPTOTHECIN] | – | – | – | 5.89 | – | – | – | – | – | – | – | – | – | 9.30 | 8.52 | – | –
CC[C@@]1(OC(=O)CCCCCCCCC(=O)OCCC/C(C)=C/CC/C(C)=C/CC/C=C(\C)CC/C=C(\C)CCC=C(C)C)C(=O)OCc2c1cc1n(c2=O)Cc2cc3ccccc3nc2-1 | – | – | – | – | 172.4 nm | 85% | 160.2 nm | 375.4 nm | 275.9 nm | 201.5 nm | 202.3 nm | 242.9 nm | 461.1 nm | 4.98 | 4.70 | Stable | –
COc1cc([C@@H]2c3cc4c(cc3[C@H](OC(=O)CCCCCCCCC(=O)OCCC/C(C)=C/CC/C(C)=C/CC/C=C(\C)CC/C=C(\C)CCC=C(C)C)[C@H]3COC(=O)[C@H]23)OCO4)cc(OC)c1OC | – | – | – | – | 210.5 nm | 82% | 180.5 nm | 629.2 nm | 287.5 nm | 193.5 nm | 211.3 nm | 315 nm | 720.3 nm | 3.98 | 3.96 | Stable | –
CC(C)=CCC/C(C)=C/CC/C(C)=C/CC/C=C(\C)CC/C=C(\C)CCCOC(=O)CCCCCCCCC(=O)O[C@H]1[C@@H](C)CCC[C@H]2O[C@H]2C[C@@H](/C(C)=C/c2csc(C)n2)OC(=O)C[C@H](O)C(C)(C)C(=O)[C@@H]1C | – | – | – | – | 142.9 nm | 70% | 125.3 nm | 203.2 nm | 206 nm | 212.9 nm | 351.1 nm | 312.2 nm | 502.4 nm | 4.40 | 4.35 | Stable | –
CC(=O)O[C@H]1C(=O)[C@@]2(C)[C@H]([C@H](OC(=O)c3ccccc3)[C@]3(O)C[C@H](OC(=O)[C@H](OC(=O)CCCCCCCCC(=O)OCCC/C(C)=C/CC/C(C)=C/CC/C=C(\C)CC/C=C(\C)CCC=C(C)C)[C@@H](NC(=O)c4ccccc4)c4ccccc4)C(C)=C1C3(C)C)[C@]1(OC(C)=O)CO[C@@H]1C[C@@H]2O | – | – | – | – | 110.5 nm | 95% | 107.9 nm | 391.2 nm | > 2 um | 125.6 nm | 161.4 nm | 635.9 nm | > 2 um | 5.92 | 5.82 | Stable | –
CC[C@@]1(OC(=O)CCCSSCCCC(=O)OCCC/C(C)=C/CC/C(C)=C/CC/C=C(\C)CC/C=C(\C)CCC=C(C)C)C(=O)OCc2c1cc1n(c2=O)Cc2cc3ccccc3nc2-1 | – | – | – | < 5.30 | 210.2 nm | 70% | 195.3 nm | 376.4 nm | 224.3 nm | 198.9 nm | 160.3 nm | 250.6 nm | 339.7 nm | 5.07 | 6.10 | – | –
COc1cc([C@@H]2c3cc4c(cc3[C@H](OC(=O)CCCSSCCCC(=O)OCCC/C(C)=C/CC/C(C)=C/CC/C=C(\C)CC/C=C(\C)CCC=C(C)C)[C@H]3COC(=O)[C@H]23)OCO4)cc(OC)c1OC | Active | – | Active | 5.12 | 215.3 nm | 52% | 185.9 nm | 428.3 nm | 275.9 nm | 201.5 nm | 202.3 nm | 242.9 nm | 676 nm | 6.40 | 7.22 | – | –
CC(=O)O[C@H]1C(=O)[C@@]2(C)[C@H]([C@H](OC(=O)c3ccccc3)[C@]3(O)C[C@H](OC(=O)[C@H](OC(=O)CCCSSCCCC(=O)OCCC/C(C)=C/CC/C(C)=C/CC/C=C(\C)CC/C=C(\C)CCC=C(C)C)[C@@H](NC(=O)c4ccccc4)c4ccccc4)C(C)=C1C3(C)C)[C@]1(OC(C)=O)CO[C@@H]1C[C@@H]2O | Active | – | Active | 6.31 | 106.5 nm | 93% | 100.8 nm | 462.4 nm | > 2 um | 162.4 nm | 181.7 nm | 723.3 nm | > 2 um | 7.22 | 8.52 | – | Active
